Test results from ChEMBL document CHEMBL3045677, “Sulfonamide-1,2,4-thiadiazole derivatives as antifungal and antibacterial agents: synthesis, biological evaluation, lipophilicity, and conformational studies” (2010).
In brackets after ≈: the same amount, converted by molar mass.

What was measured:
Fulvia fulva = assay: Antifungal activity against Passalora fulva TK5318 at 28 degC measured after 72 hr by microdilution method; assay type: functional; conditions: TK5318, 72 h
How it was run: (§1)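 Fungi were kept on malt agar at 4 °C. Spores were washed off with sterile 0.85% saline containing 0.1% Tween 80 and adjusted to about 1.0×10⁵ per well. Compounds were dissolved in DMSO (1 mg/ml stock) and serially diluted in malt broth with inoculum in 96-well plates, 72 h at 28 °C, for MIC. MFC came from subculture into fresh broth for a further 72 h at 28 °C.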

Aspergillus versicolor = assay: Antifungal activity against Aspergillus versicolor ATCC 11730 at 28 degC measured after 72 hr by microdilution method; assay type: functional; conditions: ATCC 11730, 72 h; how it was run: as §1
Aspergillus flavus = assay: Antifungal activity against Aspergillus flavus ATCC 9643 at 28 degC measured after 72 hr by microdilution method; assay type: functional; conditions: ATCC 9643, 72 h; how it was run: as §1
Aspergillus niger = assay: Antifungal activity against Aspergillus niger ATCC 6275 at 28 degC measured after 72 hr by microdilution method; assay type: functional; conditions: ATCC 6275, 72 h; how it was run: as §1
Trichoderma viride = assay: Antifungal activity against Hypocrea rufa IAM 5061 at 28 degC measured after 72 hr by microdilution method; assay type: functional; conditions: IAM 5061, 72 h; how it was run: as §1
Aspergillus fumigatus = assay: Antifungal activity against plant isolate Aspergillus fumigatus at 28 degC measured after 72 hr by microdilution method; assay type: functional; how it was run: as §1
Penicillium ochrochloron = assay: Antifungal activity against Penicillium ochrochloron ATCC 9112 at 28 degC measured after 72 hr by microdilution method; assay type: functional; conditions: ATCC 9112, 72 h; how it was run: as §1
Talaromyces funiculosus = assay: Antifungal activity against Talaromyces funiculosus ATCC 36839 at 28 degC measured after 72 hr by microdilution method; assay type: functional; conditions: ATCC 36839, 72 h; how it was run: as §1
Listeria monocytogenes [1] = assay: Antibacterial activity against Listeria monocytogenes NCTC 7973 at […] degC measured after 72 hr by microdilution method; assay type: functional; conditions: NCTC 7973, 72 h
How it was run: (§2)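 Bactericidal endpoint: after the 24 h broth microdilution (1.0×10⁴ CFU per well, LB broth, […] °C), wells were serially subcultured into plates of fresh broth and incubated a further 72 h. MBC was the lowest concentration with no visible growth, taken as 99.5% killing of the original inoculum.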

Proteus mirabilis [2] = assay: Antibacterial activity against Proteus mirabilis at […] degC measured after 72 hr by microdilution method; assay type: functional; how it was run: as §2
Salmonella typhimurium [3] = assay: Antibacterial activity against Salmonella enterica subsp. enterica serovar TyphimuriumATCC 13311 at […] degC measured after 72 hr by microdilution method; assay type: functional, Salmonella enterica subsp. enterica serovar Typhimurium; conditions: ATCC 13311, 72 h; how it was run: as §2
Pseudomonas aeruginosa [4] = assay: Antibacterial activity against Pseudomonas aeruginosa ATCC 27853 at […] degC measured after 72 hr by microdilution method; assay type: functional; conditions: ATCC 27853, 72 h; how it was run: as §2
Escherichia coli [5] = assay: Antibacterial activity against Escherichia coli ATCC 35210 at […] degC measured after 72 hr by microdilution method; assay type: functional; conditions: ATCC 35210, 72 h; how it was run: as §2
Staphylococcus aureus [6] = assay: Antibacterial activity against Staphylococcus aureus ATCC 6538 at […] degC measured after 72 hr by microdilution method; assay type: functional; conditions: ATCC 6538, 72 h; how it was run: as §2
Micrococcus flavus [7] = assay: Antibacterial activity against Micrococcus flavus ATCC 10240 at […] degC measured after 72 hr by microdilution method; assay type: functional; conditions: ATCC 10240, 72 h; how it was run: as §2
Bacillus cereus [8] = assay: Antibacterial activity against clinical isolate Bacillus cereus at […] degC measured after 72 hr by microdilution method; assay type: functional; how it was run: as §2
Listeria monocytogenes [9] = assay: Antibacterial activity against Listeria monocytogenes NCTC 7973 at […] degC measured after 24 hr by microdilution method; assay type: functional; conditions: NCTC 7973, 24 h
How it was run: (§3)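 Bacteria suspended in sterile saline at 1.0×10⁵ CFU/ml and added at 1.0×10⁴ CFU per well to LB broth with compound (1 mg/ml) in 96-well plates. Incubated 24 h at […] °C. MIC was the lowest concentration without visible growth under a binocular microscope. OD 655 nm was read against a blank and a positive control.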

Salmonella typhimurium [10] = assay: Antibacterial activity against Salmonella enterica subsp. enterica serovar Typhimurium ATCC 13311 at […] degC measured after 24 hr by microdilution method; assay type: functional; conditions: ATCC 13311, 24 h; how it was run: as §3
Pseudomonas aeruginosa [11] = assay: Antibacterial activity against Pseudomonas aeruginosa ATCC 27853 at […] degC measured after 24 hr by microdilution method; assay type: functional; conditions: ATCC 27853, 24 h; how it was run: as §3
Proteus mirabilis [12] = assay: Antibacterial activity against Proteus mirabilis at […] degC measured after 24 hr by microdilution method; assay type: functional; how it was run: as §3
Escherichia coli [13] = assay: Antibacterial activity against Escherichia coli ATCC 35210 at […] degC measured after 24 hr by microdilution method; assay type: functional; conditions: ATCC 35210, 24 h; how it was run: as §3
Staphylococcus aureus [14] = assay: Antibacterial activity against Staphylococcus aureus ATCC 6538 at […] degC measured after 24 hr by microdilution method; assay type: functional; conditions: ATCC 6538, 24 h; how it was run: as §3
Bacillus cereus [15] = assay: Antibacterial activity against clinical isolate Bacillus cereus at […] degC measured after 24 hr by microdilution method; assay type: functional; how it was run: as §3
Micrococcus flavus [16] = assay: Antibacterial activity against Micrococcus flavus ATCC 10240 at […] degC measured after 24 hr by microdilution method; assay type: functional; conditions: ATCC 10240, 24 h; how it was run: as §3

| SMILES | MFC (Fulvia fulva) | MIC (Fulvia fulva) | MFC (Aspergillus versicolor) | MIC (Aspergillus versicolor) | MFC (Aspergillus flavus) | MIC (Aspergillus flavus) | MFC (Aspergillus niger) | MIC (Aspergillus niger) | MFC (Trichoderma viride) | MIC (Trichoderma viride) | MFC (Aspergillus fumigatus) | MIC (Aspergillus fumigatus) | MFC (Penicillium ochrochloron) | MIC (Penicillium ochrochloron) | MFC (Talaromyces funiculosus) | MIC (Talaromyces funiculosus) | MBC (Listeria monocytogenes [1]) | MBC (Proteus mirabilis [2]) | MBC (Salmonella typhimurium [3]) | MBC (Pseudomonas aeruginosa [4]) | other results |
| --- | --- | --- | --- | --- | --- | --- | --- | --- | --- | --- | --- | --- | --- | --- | --- | --- | --- | --- | --- | --- | --- |
| COc1cc(Cc2nnc(Nc3ccc(Cl)cc3)s2)c(S(=O)(=O)N(C)C)cc1OC | 85.2 µM (≈ 40 µg/mL) | 21.3 µM (≈ 9.99 µg/mL) | 42.6 µM (≈ 20 µg/mL) | 10.7 µM (≈ 5.02 µg/mL) | 42.6 µM (≈ 20 µg/mL) | 10.7 µM (≈ 5.02 µg/mL) | 42.6 µM (≈ 20 µg/mL) | 10.7 µM (≈ 5.02 µg/mL) | 21.3 µM (≈ 9.99 µg/mL) | 10.7 µM (≈ 5.02 µg/mL) | 42.6 µM (≈ 20 µg/mL) | 10.7 µM (≈ 5.02 µg/mL) | 42.6 µM (≈ 20 µg/mL) | 21.3 µM (≈ 9.99 µg/mL) | 21.3 µM (≈ 9.99 µg/mL) | 10.7 µM (≈ 5.02 µg/mL) | 85.2 µM (≈ 40 µg/mL) | 42.6 µM (≈ 20 µg/mL) | 42.6 µM (≈ 20 µg/mL) | 85.2 µM (≈ 40 µg/mL) | MBC (Escherichia coli [5]): 85.2 µM (≈ 40 µg/mL); MBC (Staphylococcus aureus [6]): 42.6 µM (≈ 20 µg/mL); MBC (Micrococcus flavus [7]): 42.6 µM (≈ 20 µg/mL); MBC (Bacillus cereus [8]): 21.3 µM (≈ 9.99 µg/mL); MIC (Listeria monocytogenes [9]): 85.2 µM (≈ 40 µg/mL); MIC (Salmonella typhimurium [10]): 21.3 µM (≈ 9.99 µg/mL); MIC (Pseudomonas aeruginosa [11]): 42.6 µM (≈ 20 µg/mL); MIC (Proteus mirabilis [12]): 21.3 µM (≈ 9.99 µg/mL); MIC (Escherichia coli [13]): 42.6 µM (≈ 20 µg/mL); MIC (Staphylococcus aureus [14]): 21.3 µM (≈ 9.99 µg/mL); MIC (Bacillus cereus [15]): 10.7 µM (≈ 5.02 µg/mL); MIC (Micrococcus flavus [16]): 21.3 µM (≈ 9.99 µg/mL) |
| COc1cc(Cc2nnc(Nc3ccc([N+](=O)[O-])cc3)s2)c(S(=O)(=O)N(C)C)cc1OC | 20.9 µM (≈ 10 µg/mL) | 10.5 µM (≈ 5.04 µg/mL) | 41.8 µM (≈ 20 µg/mL) | 20.9 µM (≈ 10 µg/mL) | 41.8 µM (≈ 20 µg/mL) | 20.9 µM (≈ 10 µg/mL) | 41.8 µM (≈ 20 µg/mL) | 20.9 µM (≈ 10 µg/mL) | 20.9 µM (≈ 10 µg/mL) | 10.5 µM (≈ 5.04 µg/mL) | 41.8 µM (≈ 20 µg/mL) | 20.9 µM (≈ 10 µg/mL) | 41.8 µM (≈ 20 µg/mL) | 10.9 µM (≈ 5.23 µg/mL) | 20.9 µM (≈ 10 µg/mL) | 10.5 µM (≈ 5.04 µg/mL) | 83.6 µM (≈ 40.1 µg/mL) | 83.6 µM (≈ 40.1 µg/mL) | 20.9 µM (≈ 10 µg/mL) | 41.8 µM (≈ 20 µg/mL) | MBC (Escherichia coli [5]): 83.6 µM (≈ 40.1 µg/mL); MBC (Staphylococcus aureus [6]): 83.6 µM (≈ 40.1 µg/mL); MBC (Micrococcus flavus [7]): 83.6 µM (≈ 40.1 µg/mL); MBC (Bacillus cereus [8]): 20.9 µM (≈ 10 µg/mL); MIC (Listeria monocytogenes [9]): 41.8 µM (≈ 20 µg/mL); MIC (Salmonella typhimurium [10]): 10.5 µM (≈ 5.04 µg/mL); MIC (Pseudomonas aeruginosa [11]): 15.7 µM (≈ 7.53 µg/mL); MIC (Proteus mirabilis [12]): 41.8 µM (≈ 20 µg/mL); MIC (Escherichia coli [13]): 20.9 µM (≈ 10 µg/mL); MIC (Staphylococcus aureus [14]): 41.8 µM (≈ 20 µg/mL); MIC (Bacillus cereus [15]): 10.5 µM (≈ 5.04 µg/mL); MIC (Micrococcus flavus [16]): 20.9 µM (≈ 10 µg/mL) |
| COc1cc(Cc2nnc(Nc3ccc(C(F)(F)F)cc3)s2)c(S(=O)(=O)N(C)C)cc1OC | 19.9 µM (≈ 10 µg/mL) | 9.9 µM (≈ 4.98 µg/mL) | 39.8 µM (≈ 20 µg/mL) | 9.9 µM (≈ 4.98 µg/mL) | 39.8 µM (≈ 20 µg/mL) | 19.9 µM (≈ 10 µg/mL) | 39.8 µM (≈ 20 µg/mL) | 19.9 µM (≈ 10 µg/mL) | 19.9 µM (≈ 10 µg/mL) | 9.9 µM (≈ 4.98 µg/mL) | 39.8 µM (≈ 20 µg/mL) | 19.9 µM (≈ 10 µg/mL) | 39.8 µM (≈ 20 µg/mL) | 9.9 µM (≈ 4.98 µg/mL) | 19.9 µM (≈ 10 µg/mL) | 9.9 µM (≈ 4.98 µg/mL) | 79.6 µM (≈ 40 µg/mL) | 79.6 µM (≈ 40 µg/mL) | 19.9 µM (≈ 10 µg/mL) | 39.8 µM (≈ 20 µg/mL) | MBC (Escherichia coli [5]): 79.6 µM (≈ 40 µg/mL); MBC (Staphylococcus aureus [6]): 39.8 µM (≈ 20 µg/mL); MBC (Micrococcus flavus [7]): 19.9 µM (≈ 10 µg/mL); MBC (Bacillus cereus [8]): 19.9 µM (≈ 10 µg/mL); MIC (Listeria monocytogenes [9]): 39.8 µM (≈ 20 µg/mL); MIC (Salmonella typhimurium [10]): 9.9 µM (≈ 4.98 µg/mL); MIC (Pseudomonas aeruginosa [11]): 19.9 µM (≈ 10 µg/mL); MIC (Proteus mirabilis [12]): 19.9 µM (≈ 10 µg/mL); MIC (Escherichia coli [13]): 39.8 µM (≈ 20 µg/mL); MIC (Staphylococcus aureus [14]): 19.9 µM (≈ 10 µg/mL); MIC (Bacillus cereus [15]): 9.9 µM (≈ 4.98 µg/mL); MIC (Micrococcus flavus [16]): 9.9 µM (≈ 4.98 µg/mL) |
